The source made the active and inactive calls. No cut-off for these calls is given here.
Tests used:
[1] = Toxicity in Atlantic horseshoe crab blood limulus amebocyte lysate by chromogenic endotoxin test; settings: limulus polyphemus
Outline: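 Endotoxin was measured by chromogenic Limulus amebocyte lysate assay at a sensitivity of ≤0.1 EU/mL.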

[2] = biological target: T1, C-type lectin domain family 4 member E (Mus musculus) (UniProt Q9R0Q8); experiment: Agonist activity at mouse mincle coupled with FcRgamma expressed in 2B4-NFAT-GFP reporter cells up to 1 nmol after 18 hrs by flow cytometric analysis; assay type: cell-based
T1 sequence (whole entry): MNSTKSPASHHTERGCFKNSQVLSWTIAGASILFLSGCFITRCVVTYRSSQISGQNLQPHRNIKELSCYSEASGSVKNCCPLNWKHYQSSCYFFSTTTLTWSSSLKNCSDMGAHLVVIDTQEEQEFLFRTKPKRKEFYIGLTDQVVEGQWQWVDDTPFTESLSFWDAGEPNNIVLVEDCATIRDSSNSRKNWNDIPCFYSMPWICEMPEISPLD
Outline: (§1)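 2B4 NFAT-GFP reporter cells expressing mouse or human Mincle plus FcRγ were placed on plates coated with ligand at 0.01, 0.1 or 1 nmol/well; cells expressing FcRγ only served as negative control. Ligand was coated from isopropanol, 0.05 mM, and solvent evaporated. After 18 h, cells were harvested, stained with propidium iodide and GFP read by flow cytometry. Mean of three experiments in duplicate (±SEM).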

[3] = biological target: T1, C-type lectin domain family 4 member E (Mus musculus); experiment: Agonist activity at mincle in wild type C57BL/6 mouse GM-CSF derived BMDM assessed as increase in MIP2 release at 0.1 to 1 nmol after 24 hrs by sandwich ELISA
Outline: (§2)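 Wild-type or Mincle−/− C57BL/6 bone marrow was cultured 8 days with GM-CSF 50 ng/mL in complete RPMI. Macrophages were detached with Acutase and seeded on ligand-coated plates (0.1 or 1 nmol/well); LPS 100 ng/mL was used as comparator. Supernatant was taken at 24 h and TNF, IL-6, IL-1β and MIP-2 measured by sandwich ELISA. Representative of three experiments in triplicate (±SD).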

BMDM [4] = experiment: Immunostimulatory activity in mincle-/- C57BL/6 mouse GM-CSF derived BMDM assessed as increase in TNF release at […] after 24 hrs by sandwich ELISA method; assay type: functional, cell-based; outline: as §2
BMDM [5] = experiment: Immunostimulatory activity in mincle-/- C57BL/6 mouse GM-CSF derived BMDM assessed as increase in MIP2 release at […] after 24 hrs by sandwich ELISA method; assay type: functional, cell-based; outline: as §2
BMDM [6] = experiment: Immunostimulatory activity in mincle-/- C57BL/6 mouse GM-CSF derived BMDM assessed as increase in IL-1beta release at […] after 24 hrs by sandwich ELISA method; assay type: functional, cell-based; outline: as §2
[7] = biological target: T1, C-type lectin domain family 4 member E (Mus musculus); experiment: Agonist activity at mincle in wild type C57BL/6 mouse GM-CSF derived BMDM assessed as increase in IL-1beta release at 0.1 to 1 nmol after 24 hrs by sandwich ELISA; outline: as §2
[8] = biological target: T1, C-type lectin domain family 4 member E (Mus musculus); experiment: Agonist activity at mincle in wild type C57BL/6 mouse GM-CSF derived BMDM assessed as increase in IL-6 release at 0.1 to 1 nmol after 24 hrs by sandwich ELISA; outline: as §2
[9] = biological target: T2, C-type lectin domain family 4 member E (Homo sapiens) (UniProt Q9ULY5); experiment: Binding affinity to recombinant human mincle extracellular domain fused with human IgG Fc expressed in HEK293T cells at 0.1 nmol by ELISA; assay type: cell-based; settings: HEK-293T
T2 sequence (whole entry): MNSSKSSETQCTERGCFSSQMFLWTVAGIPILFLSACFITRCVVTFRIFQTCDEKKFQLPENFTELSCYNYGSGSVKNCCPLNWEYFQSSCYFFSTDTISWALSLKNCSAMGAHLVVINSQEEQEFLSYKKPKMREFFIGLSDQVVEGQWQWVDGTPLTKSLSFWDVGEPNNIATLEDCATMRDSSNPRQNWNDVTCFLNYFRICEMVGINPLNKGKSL

[10] = biological target: T1, C-type lectin domain family 4 member E (Mus musculus); experiment: Binding affinity to recombinant mouse mincle extracellular domain fused with human IgG Fc expressed in HEK293T cells at 0.1 nmol by ELISA; assay type: cell-based; settings: HEK-293T
[11] = biological target: T1, C-type lectin domain family 4 member E (Mus musculus); experiment: Agonist activity at mincle in wild type C57BL/6 mouse GM-CSF derived BMDM assessed as increase in TNF release at 0.1 to 1 nmol after 24 hrs by sandwich ELISA; outline: as §2
BMDM [12] = experiment: Immunostimulatory activity in mincle-/- C57BL/6 mouse GM-CSF derived BMDM assessed as increase in IL-6 release at […] after 24 hrs by sandwich ELISA method; assay type: functional, cell-based; outline: as §2
[13] = biological target: T2, C-type lectin domain family 4 member E (Homo sapiens); experiment: Agonist activity at human mincle coupled with FcRgamma expressed in 2B4-NFAT-GFP reporter cells after 18 hrs by flow cytometric analysis; assay type: cell-based; outline: as §1
[14] = biological target: T1, C-type lectin domain family 4 member E (Mus musculus); experiment: Agonist activity at mouse mincle coupled with FcRgamma expressed in 2B4-NFAT-GFP reporter cells after 18 hrs by flow cytometric analysis; assay type: cell-based; outline: as §1
[15] = biological target: T2, C-type lectin domain family 4 member E (Homo sapiens); experiment: Agonist activity at human mincle coupled with FcRgamma expressed in 2B4-NFAT-GFP reporter cells at higher concentration after 18 hrs by flow cytometric analysis; assay type: cell-based; outline: as §1

SMILES | Activity [1] | Activity [3] | Activity (BMDM [4]) | Activity (BMDM [5]) | Activity (BMDM [6]) | Activity [7] | Activity [8] | Activity [9] | Activity [10] | Activity [11] | Activity (BMDM [12]) | other results
CCCCCCCOc1ccc(C(=O)OC[C@H]2O[C@H](O[C@H]3O[C@H](COC(=O)c4ccc(OCCCCCCC)cc4)[C@@H](OCc4ccccc4)[C@H](OCc4ccccc4)[C@H]3OCc3ccccc3)[C@H](OCc3ccccc3)[C@@H](OCc3ccccc3)[C@@H]2OCc2ccccc2)cc1 | <= 0.1 EU/ml | – | – | – | – | – | – | – | – | – | – | –
CCCCCCCCCCCCCCCCCCOc1ccc(C(=O)OC[C@H]2O[C@H](O[C@H]3O[C@H](COC(=O)c4ccc(OCCCCCCCCCCCCCCCCCC)cc4OCc4ccccc4)[C@@H](OCc4ccccc4)[C@H](OCc4ccccc4)[C@H]3OCc3ccccc3)[C@H](OCc3ccccc3)[C@@H](OCc3ccccc3)[C@@H]2OCc2ccccc2)c(OCc2ccccc2)c1 | <= 0.1 EU/ml | – | – | – | – | – | – | – | – | – | – | –
O=C(OC[C@H]1O[C@H](O[C@H]2O[C@H](COC(=O)c3ccc(O)cc3O)[C@@H](O)[C@H](O)[C@H]2O)[C@H](O)[C@@H](O)[C@@H]1O)c1ccc(O)cc1O | <= 0.1 EU/ml | inactive | inactive | inactive | inactive | inactive | inactive | inactive | inactive | inactive | inactive | Activity [2]: inactive
CCCCCCCCCCCCCCCCCCOc1ccc(C(=O)OC[C@H]2O[C@H](O[C@H]3O[C@H](COC(=O)c4ccc(OCCCCCCCCCCCCCCCCCC)cc4)[C@@H](O)[C@H](O)[C@H]3O)[C@H](O)[C@@H](O)[C@@H]2O)cc1 | <= 0.1 EU/ml | Active | inactive | inactive | inactive | Active | Active | Active | Active | Active | inactive | Activity [13]: Dose-dependent effect; Activity [14]: Dose-dependent effect
CCCCCCCCCCCCCCCCCCOc1cc(C)c(C(=O)OC[C@H]2O[C@H](O[C@H]3O[C@H](COC(=O)c4c(C)cc(OCCCCCCCCCCCCCCCCCC)cc4OCc4ccccc4)[C@@H](OCc4ccccc4)[C@H](OCc4ccccc4)[C@H]3OCc3ccccc3)[C@H](OCc3ccccc3)[C@@H](OCc3ccccc3)[C@@H]2OCc2ccccc2)c(OCc2ccccc2)c1 | <= 0.1 EU/ml | – | – | – | – | – | – | – | – | – | – | –
CCCCCCCCCCCCCCCCCCOc1ccc(C(=O)OC[C@H]2O[C@H](O[C@H]3O[C@H](COC(=O)c4ccc(OCCCCCCCCCCCCCCCCCC)cc4)[C@@H](OCc4ccccc4)[C@H](OCc4ccccc4)[C@H]3OCc3ccccc3)[C@H](OCc3ccccc3)[C@@H](OCc3ccccc3)[C@@H]2OCc2ccccc2)cc1 | <= 0.1 EU/ml | – | – | – | – | – | – | – | – | – | – | –
O=C(OC[C@H]1O[C@H](O[C@H]2O[C@H](COC(=O)c3ccc(OCc4ccccc4)cc3OCc3ccccc3)[C@@H](OCc3ccccc3)[C@H](OCc3ccccc3)[C@H]2OCc2ccccc2)[C@H](OCc2ccccc2)[C@@H](OCc2ccccc2)[C@@H]1OCc1ccccc1)c1ccc(OCc2ccccc2)cc1OCc1ccccc1 | <= 0.1 EU/ml | – | – | – | – | – | – | – | – | – | – | –
COc1ccc(C(=O)OC[C@H]2O[C@H](O[C@H]3O[C@H](COC(=O)c4ccc(OC)cc4O)[C@@H](O)[C@H](O)[C@H]3O)[C@H](O)[C@@H](O)[C@@H]2O)c(O)c1 | <= 0.1 EU/ml | inactive | inactive | inactive | inactive | inactive | inactive | inactive | inactive | inactive | inactive | Activity [15]: Active
Cc1cc(OCc2ccccc2)cc(OCc2ccccc2)c1C(=O)OC[C@H]1O[C@H](O[C@H]2O[C@H](COC(=O)c3c(C)cc(OCc4ccccc4)cc3OCc3ccccc3)[C@@H](OCc3ccccc3)[C@H](OCc3ccccc3)[C@H]2OCc2ccccc2)[C@H](OCc2ccccc2)[C@@H](OCc2ccccc2)[C@@H]1OCc1ccccc1 | <= 0.1 EU/ml | – | – | – | – | – | – | – | – | – | – | –
CCCCCCCCCCCCCCCCCCOc1cc(C)c(C(=O)OC[C@H]2O[C@H](O[C@H]3O[C@H](COC(=O)c4c(C)cc(OCCCCCCCCCCCCCCCCCC)cc4O)[C@@H](O)[C@H](O)[C@H]3O)[C@H](O)[C@@H](O)[C@@H]2O)c(O)c1 | <= 0.1 EU/ml | Active | inactive | inactive | inactive | Active | Active | Active | Active | Active | inactive | Activity [13]: Dose-dependent effect; Activity [14]: Dose-dependent effect
COc1ccc(C(=O)OC[C@H]2O[C@H](O[C@H]3O[C@H](COC(=O)c4ccc(OC)cc4OCc4ccccc4)[C@@H](OCc4ccccc4)[C@H](OCc4ccccc4)[C@H]3OCc3ccccc3)[C@H](OCc3ccccc3)[C@@H](OCc3ccccc3)[C@@H]2OCc2ccccc2)c(OCc2ccccc2)c1 | <= 0.1 EU/ml | – | – | – | – | – | – | – | – | – | – | –
Cc1cc(O)cc(O)c1C(=O)OC[C@H]1O[C@H](O[C@H]2O[C@H](COC(=O)c3c(C)cc(O)cc3O)[C@@H](O)[C@H](O)[C@H]2O)[C@H](O)[C@@H](O)[C@@H]1O [BRARTEMICIN] | <= 0.1 EU/ml | inactive | inactive | inactive | inactive | inactive | inactive | inactive | inactive | inactive | inactive | Activity [2]: inactive
CCCCCCCOc1ccc(C(=O)OC[C@H]2O[C@H](O[C@H]3O[C@H](COC(=O)c4ccc(OCCCCCCC)cc4OCc4ccccc4)[C@@H](OCc4ccccc4)[C@H](OCc4ccccc4)[C@H]3OCc3ccccc3)[C@H](OCc3ccccc3)[C@@H](OCc3ccccc3)[C@@H]2OCc2ccccc2)c(OCc2ccccc2)c1 | <= 0.1 EU/ml | – | – | – | – | – | – | – | – | – | – | –
CCCCOc1ccc(C(=O)OC[C@H]2O[C@H](O[C@H]3O[C@H](COC(=O)c4ccc(OCCCC)cc4OCc4ccccc4)[C@@H](OCc4ccccc4)[C@H](OCc4ccccc4)[C@H]3OCc3ccccc3)[C@H](OCc3ccccc3)[C@@H](OCc3ccccc3)[C@@H]2OCc2ccccc2)c(OCc2ccccc2)c1 | <= 0.1 EU/ml | – | – | – | – | – | – | – | – | – | – | –
